From ChEMBL document CHEMBL1148329, “Synthesis and structure-activity studies on N-[5-(1H-imidazol-4-yl)-5,6,7,8-tetrahydro-1-naphthalenyl]methanesulfonamide, an imidazole-containing alpha(1A)-adrenoceptor agonist” (J Med Chem, 2004)

How the values were obtained:
[1] = molecular target: T1, Alpha-1B adrenergic receptor (Mesocricetus auratus, UniProt P18841); test: In vitro binding affinity towards alpha-1B adrenergic receptor of hamster clone in radioligand binding assay; assay type: single protein
T1 sequence (P18841 whole entry): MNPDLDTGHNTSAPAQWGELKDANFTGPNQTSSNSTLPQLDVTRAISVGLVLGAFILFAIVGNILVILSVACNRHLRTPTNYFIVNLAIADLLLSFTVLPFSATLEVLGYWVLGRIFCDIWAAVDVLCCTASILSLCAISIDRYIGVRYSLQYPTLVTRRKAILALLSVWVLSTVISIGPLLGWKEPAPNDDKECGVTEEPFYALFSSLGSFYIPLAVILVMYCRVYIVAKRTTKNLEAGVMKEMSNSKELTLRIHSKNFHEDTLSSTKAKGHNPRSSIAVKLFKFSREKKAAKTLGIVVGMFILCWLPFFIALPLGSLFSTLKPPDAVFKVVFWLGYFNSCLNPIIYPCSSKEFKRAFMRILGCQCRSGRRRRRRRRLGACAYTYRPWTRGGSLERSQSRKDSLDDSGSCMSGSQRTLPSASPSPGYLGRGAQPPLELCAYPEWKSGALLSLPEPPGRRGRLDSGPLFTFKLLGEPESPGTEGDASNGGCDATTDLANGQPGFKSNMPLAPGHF
In short: (§1)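 Radioligand binding at α1 subtypes: α1A from rat submaxillary gland, α1B hamster clone, α1D rat clone. Run essentially per an earlier method.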

[2] = molecular target: T2, Alpha-1A adrenergic receptor (Rattus norvegicus, UniProt P43140); test: In vitro binding affinity towards alpha-1A adrenergic receptor of rat submaxillary gland in radioligand binding assay; in short: as §1
T2 sequence (P43140 whole entry): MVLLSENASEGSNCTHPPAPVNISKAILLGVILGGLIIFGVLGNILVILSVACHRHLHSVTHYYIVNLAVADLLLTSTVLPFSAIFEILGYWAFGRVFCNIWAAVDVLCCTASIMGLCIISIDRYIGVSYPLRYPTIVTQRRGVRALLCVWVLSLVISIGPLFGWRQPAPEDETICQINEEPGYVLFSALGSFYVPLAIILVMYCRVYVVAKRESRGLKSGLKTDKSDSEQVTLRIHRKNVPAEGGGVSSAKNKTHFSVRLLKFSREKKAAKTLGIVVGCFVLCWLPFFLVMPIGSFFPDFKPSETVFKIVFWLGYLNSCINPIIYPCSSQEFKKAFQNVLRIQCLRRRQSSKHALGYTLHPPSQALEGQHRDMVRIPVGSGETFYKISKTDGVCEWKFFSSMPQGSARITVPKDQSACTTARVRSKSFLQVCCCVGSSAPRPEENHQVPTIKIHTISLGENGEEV

Canis familiaris [3] = test: Uroselectivity was determined by measuring effective dose required for 20 mmHg increase of mean arterial pressure (MAP) in vivo in dog; assay type: functional, Canis lupus familiaris, Artery
In short: (§2)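 Dog model recording intraurethral pressure (IUP) and mean arterial pressure (MAP) simultaneously. Increasing iv doses given, maximal effect of each dose taken. Doses giving a 5 mmHg rise in IUP (ED Δ5) or 20 mmHg rise in MAP (ED Δ20) were calculated, in nmol/kg ± SEM, n ≥ 4 (2 or 3 where footnoted).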

Canis familiaris [4] = test: Uroselectivity was determined by measuring effective dose required for 5 mmHg increase of intraurethral pressure (IUP) in vivo in dog; assay type: functional, Canis lupus familiaris; in short: as §2
[5] = molecular target: Alpha adrenergic receptor 1A and 1B (Rattus norvegicus) (UniProt P15823+P43140); test: Selectivity is ratio of pKi (binding affinity) of alpha-1B receptor to that of alpha-1A receptor.; assay type: protein assay
[6] = molecular target: Alpha adrenergic receptor 1A and 1D (Rattus norvegicus) (UniProt P23944+P43140); test: Selectivity is ratio of pKi (binding affinity) of Alpha-1D to that of alpha1A; assay type: protein assay
Canis familiaris [7] = species: Canis familiaris; test: Ratio of MAP ED delta20 to that of IUP ED delta5
[8] = molecular target: T3, Alpha-1A adrenergic receptor (Oryctolagus cuniculus) (UniProt O02824); test: Efficacy relative to phenylephrine (PE) to constrict tissue containing the alpha-1A adrenergic receptor in rabbit urethra; assay type: functional, tissue-based
T3 sequence (whole entry): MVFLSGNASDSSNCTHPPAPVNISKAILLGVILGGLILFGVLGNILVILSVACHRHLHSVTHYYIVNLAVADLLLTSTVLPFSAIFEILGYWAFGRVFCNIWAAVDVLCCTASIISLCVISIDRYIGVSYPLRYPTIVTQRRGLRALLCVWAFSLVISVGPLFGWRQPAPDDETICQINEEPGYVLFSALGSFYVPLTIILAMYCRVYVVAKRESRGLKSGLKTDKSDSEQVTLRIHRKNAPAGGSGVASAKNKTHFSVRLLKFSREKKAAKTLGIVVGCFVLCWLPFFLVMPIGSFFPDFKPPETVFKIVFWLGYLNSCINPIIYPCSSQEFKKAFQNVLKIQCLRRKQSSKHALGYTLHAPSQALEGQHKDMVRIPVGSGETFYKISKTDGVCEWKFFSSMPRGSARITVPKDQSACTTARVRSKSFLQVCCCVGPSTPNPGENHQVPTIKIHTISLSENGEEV
In short: (§3)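 α1-agonist dose–response curves in isolated tissue: rabbit urethra (α1A), rat spleen (α1B), rat aorta (α1D). Agonist potency and efficacy read from the concentration–response curves.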

[9] = molecular target: T3, Alpha-1A adrenergic receptor (Oryctolagus cuniculus); test: Functional agonism of the compounds to constrict tissue containing the alpha-1A adrenergic receptor in rabbit urethra; assay type: tissue-based; in short: as §3
[10] = molecular target: T4, Alpha-1D adrenergic receptor (Rattus norvegicus, UniProt P23944); test: In vitro binding affinity towards alpha-1D adrenergic receptor of rat clone in radioligand binding assay; in short: as §1
T4 sequence (P23944 whole entry): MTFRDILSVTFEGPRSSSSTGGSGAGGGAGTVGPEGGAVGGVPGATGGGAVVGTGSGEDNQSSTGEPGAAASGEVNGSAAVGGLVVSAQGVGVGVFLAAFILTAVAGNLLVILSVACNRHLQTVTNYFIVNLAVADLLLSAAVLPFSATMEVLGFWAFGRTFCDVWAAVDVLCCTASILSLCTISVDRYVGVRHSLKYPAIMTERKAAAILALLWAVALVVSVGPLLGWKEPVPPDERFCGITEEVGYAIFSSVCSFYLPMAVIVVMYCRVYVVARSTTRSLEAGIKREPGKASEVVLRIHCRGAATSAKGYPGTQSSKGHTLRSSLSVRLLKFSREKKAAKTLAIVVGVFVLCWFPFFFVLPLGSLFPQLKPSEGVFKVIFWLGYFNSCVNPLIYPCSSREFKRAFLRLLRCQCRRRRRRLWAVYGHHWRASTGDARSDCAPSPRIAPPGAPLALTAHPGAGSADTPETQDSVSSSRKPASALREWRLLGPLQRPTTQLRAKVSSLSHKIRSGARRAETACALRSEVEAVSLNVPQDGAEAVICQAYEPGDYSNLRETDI

[11] = molecular target: T5, Alpha-2A adrenergic receptor (Homo sapiens, UniProt P08913); test: In vitro binding affinity towards alpha-2A adrenergic receptor of human clone in radioligand binding assay
T5 sequence (P08913 whole entry): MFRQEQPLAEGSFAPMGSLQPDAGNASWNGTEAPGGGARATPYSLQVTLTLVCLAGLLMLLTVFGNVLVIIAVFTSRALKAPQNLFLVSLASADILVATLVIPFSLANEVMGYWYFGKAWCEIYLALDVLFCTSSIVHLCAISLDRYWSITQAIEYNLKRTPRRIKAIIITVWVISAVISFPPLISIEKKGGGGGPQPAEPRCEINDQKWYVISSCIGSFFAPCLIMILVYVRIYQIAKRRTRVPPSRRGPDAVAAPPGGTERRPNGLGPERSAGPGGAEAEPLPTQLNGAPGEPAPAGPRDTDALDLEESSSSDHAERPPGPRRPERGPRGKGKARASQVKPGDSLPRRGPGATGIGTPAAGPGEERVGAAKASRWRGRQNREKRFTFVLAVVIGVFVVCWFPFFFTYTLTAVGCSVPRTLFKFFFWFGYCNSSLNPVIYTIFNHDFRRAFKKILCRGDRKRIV

[12] = molecular target: T6, Alpha-2B adrenergic receptor (Rattus norvegicus, UniProt P19328); test: In vitro binding affinity towards alpha-2B adrenergic receptor of rat neonatal lung in radioligand binding assay
T6 sequence (P19328 whole entry): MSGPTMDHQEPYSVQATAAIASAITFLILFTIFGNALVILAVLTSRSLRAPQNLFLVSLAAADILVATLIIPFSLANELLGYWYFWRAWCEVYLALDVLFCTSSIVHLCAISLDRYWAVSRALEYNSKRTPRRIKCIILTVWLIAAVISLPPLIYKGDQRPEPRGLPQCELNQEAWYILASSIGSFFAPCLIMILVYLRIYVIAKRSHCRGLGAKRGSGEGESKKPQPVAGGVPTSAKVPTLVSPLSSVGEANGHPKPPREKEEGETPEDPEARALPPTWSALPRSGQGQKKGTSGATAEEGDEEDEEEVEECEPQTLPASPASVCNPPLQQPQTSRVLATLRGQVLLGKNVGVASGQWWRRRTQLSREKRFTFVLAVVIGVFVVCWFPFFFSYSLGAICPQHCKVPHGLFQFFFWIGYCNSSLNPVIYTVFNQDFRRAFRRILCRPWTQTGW

[13] = molecular target: T7, Alpha-2A adrenergic receptor (Rattus norvegicus) (UniProt P22909); test: Efficacy relative to clonidine to constrict tissue containing the alpha-2A adrenergic receptor in rat prostatic vas deferens
T7 sequence (whole entry): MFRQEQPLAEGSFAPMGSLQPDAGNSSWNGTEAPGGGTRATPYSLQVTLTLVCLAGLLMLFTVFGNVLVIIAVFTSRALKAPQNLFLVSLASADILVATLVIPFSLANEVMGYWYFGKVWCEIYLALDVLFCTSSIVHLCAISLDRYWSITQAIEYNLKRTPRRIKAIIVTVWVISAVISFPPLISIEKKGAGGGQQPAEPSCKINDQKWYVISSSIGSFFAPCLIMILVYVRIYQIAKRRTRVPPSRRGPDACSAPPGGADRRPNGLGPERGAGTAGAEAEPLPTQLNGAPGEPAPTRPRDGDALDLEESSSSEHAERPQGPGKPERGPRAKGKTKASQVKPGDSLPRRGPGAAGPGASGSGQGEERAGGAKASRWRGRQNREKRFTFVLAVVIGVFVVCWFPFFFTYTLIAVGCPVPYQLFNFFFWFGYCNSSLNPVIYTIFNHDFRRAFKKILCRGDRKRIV

[14] = molecular target: T8, Alpha-1B adrenergic receptor (Rattus norvegicus) (UniProt P15823); test: Efficacy relative to phenylephrine (PE) constriction of rat spleen containing alpha-1B adrenergic receptor; assay type: functional, tissue-based; in short: as §3
T8 sequence (whole entry): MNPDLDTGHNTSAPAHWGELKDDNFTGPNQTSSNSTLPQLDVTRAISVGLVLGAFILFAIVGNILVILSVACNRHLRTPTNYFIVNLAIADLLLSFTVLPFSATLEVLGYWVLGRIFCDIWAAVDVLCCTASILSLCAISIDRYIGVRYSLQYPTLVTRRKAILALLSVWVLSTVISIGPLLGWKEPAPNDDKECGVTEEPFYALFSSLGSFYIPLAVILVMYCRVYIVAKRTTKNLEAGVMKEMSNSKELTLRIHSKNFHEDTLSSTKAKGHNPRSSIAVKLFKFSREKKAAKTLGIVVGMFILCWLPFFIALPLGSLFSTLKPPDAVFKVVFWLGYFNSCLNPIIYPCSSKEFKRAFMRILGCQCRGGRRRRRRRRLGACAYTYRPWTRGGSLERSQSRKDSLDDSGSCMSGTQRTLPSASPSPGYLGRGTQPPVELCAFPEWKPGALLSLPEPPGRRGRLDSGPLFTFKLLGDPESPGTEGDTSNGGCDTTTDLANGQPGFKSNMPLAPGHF

| SMILES | Ki [1] [µM] | Ki [2] [nM] | ED delta20 (Canis familiaris [3]) [nM/kg] | ED delta5 (Canis familiaris [4]) [nM/kg] | Selectivity [5] | Selectivity [6] | Ratio (Canis familiaris [7]) | Efficacy [8] [%] | pD2 [9] | Ki [10] [nM] | Ki [11] [nM] | Ki [12] [nM] | Efficacy [13] [%] | Efficacy [14] [%] |
| --- | --- | --- | --- | --- | --- | --- | --- | --- | --- | --- | --- | --- | --- | --- |
| CCS(=O)(=O)Nc1cc(Cl)cc2c1CCCC2c1c[nH]cn1 (stereo unspecified) | > 10 | 45.7 | 47.7 | 19.1 | > 217 | 8 | 2.5 |  |  |  |  |  |  |  |
| CS(=O)(=O)Nc1cccc2c1CCCC2C1=NCCN1 (stereo unspecified) | 7.41 | 457 | 9.2 | 11.9 | 20 | 9 | 1.1 | 87 | 6.19 | 4270 |  |  |  |  |
| CS(=O)(=O)Nc1cccc2c1CCCC2c1c[nH]cn1 (stereo unspecified) |  |  | 102.3 |  |  |  |  | 83 |  |  | 105 | 676 | 62 |  |
| CC(=O)Nc1cccc2c1CCCC2c1c[nH]cn1 (stereo unspecified) |  |  | 220 |  |  |  |  | 70 |  |  |  | 3020 | 100 | 35 |
| CCS(=O)(=O)Nc1cccc(Cc2c[nH]cn2)c1 | 0.891 |  | 80 | 12 |  |  |  | 80 |  | 275 | 170 | 977 | 34 |  |
| CS(=O)(=O)Nc1cccc2c1OCCC2c1c[nH]cn1 (stereo unspecified) |  |  | 163.9 |  |  |  |  | 88 |  |  |  |  |  | 17 |
| CS(=O)(=O)Nc1cccc2c1CCC[C@H]2c1c[nH]cn1 |  |  | 48.7 |  |  |  |  | 84 |  |  |  |  | 29 |  |
| CCS(=O)(=O)Nc1cccc2c1CCC2c1c[nH]cn1 (stereo unspecified) |  |  | 5.6 | 4.4 |  |  |  | 87 |  |  |  | 186 | 26 |  |
